# Bioassay records deposited in PubChem by several laboratories.
# hERG protect – hERG (human) protection from proarrhythmic block; CHO-hERG, FluxOR thallium flux, dofetilide IC70 present; hit rate 0.51% among 310,000; activation (rescue from dofetilide block), less the hit threshold, % at 10 µM;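 active means activation above the mean of controls blocked by dofetilide plus 5 SD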;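 further: thallium influx through hERG after potassium depolarization seen as dye fluorescence rise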
# Target sequence (Q12809 whole entry, looked up): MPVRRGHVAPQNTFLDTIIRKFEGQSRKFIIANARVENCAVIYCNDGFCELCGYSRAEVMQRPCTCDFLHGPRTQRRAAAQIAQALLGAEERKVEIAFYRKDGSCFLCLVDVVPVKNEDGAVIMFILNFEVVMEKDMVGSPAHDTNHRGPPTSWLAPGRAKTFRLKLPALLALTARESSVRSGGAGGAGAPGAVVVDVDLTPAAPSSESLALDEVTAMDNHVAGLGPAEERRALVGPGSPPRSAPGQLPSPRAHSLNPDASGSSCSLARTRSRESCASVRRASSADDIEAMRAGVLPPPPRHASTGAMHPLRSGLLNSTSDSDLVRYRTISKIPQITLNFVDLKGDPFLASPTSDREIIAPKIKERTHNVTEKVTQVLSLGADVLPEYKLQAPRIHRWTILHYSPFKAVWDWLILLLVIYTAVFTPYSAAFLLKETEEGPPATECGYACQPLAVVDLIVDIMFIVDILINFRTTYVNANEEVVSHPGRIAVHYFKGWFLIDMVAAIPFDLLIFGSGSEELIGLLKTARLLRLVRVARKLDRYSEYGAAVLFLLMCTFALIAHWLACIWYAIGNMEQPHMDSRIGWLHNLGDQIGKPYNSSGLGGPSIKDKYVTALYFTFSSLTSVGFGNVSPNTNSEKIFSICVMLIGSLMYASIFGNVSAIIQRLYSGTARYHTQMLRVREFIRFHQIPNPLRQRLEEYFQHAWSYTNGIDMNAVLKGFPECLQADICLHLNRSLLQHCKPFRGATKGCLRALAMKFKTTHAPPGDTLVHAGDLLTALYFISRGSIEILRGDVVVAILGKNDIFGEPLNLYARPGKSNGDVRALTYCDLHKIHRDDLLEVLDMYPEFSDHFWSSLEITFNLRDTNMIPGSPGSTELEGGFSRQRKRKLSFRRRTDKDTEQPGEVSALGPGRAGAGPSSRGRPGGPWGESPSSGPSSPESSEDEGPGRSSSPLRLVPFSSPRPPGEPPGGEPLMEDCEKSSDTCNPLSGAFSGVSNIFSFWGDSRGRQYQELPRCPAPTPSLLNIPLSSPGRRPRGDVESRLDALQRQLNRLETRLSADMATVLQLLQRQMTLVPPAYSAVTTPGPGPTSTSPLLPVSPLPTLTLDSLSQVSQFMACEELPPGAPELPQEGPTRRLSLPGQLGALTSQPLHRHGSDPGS
# KCNK9 inh – human KCNK9 channel inhibition; HEK293 KCNK9, FluxOR thallium flux fluorescence; active compounds read low; B-score at 10 µM; Q9NPC2; hit rate 1.2% among 310,000;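 active means ratio B-score over 3 SD below the library mean, with starting fluorescence within 5 SD of its mean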;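 further: negative B-score means less thallium flux so channel inhibition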
# KCNK3 inh – human KCNK3 channel inhibition, primary screen; O14649; CHO-KCNK3 thallium flux, FluxOR fluorescence; active compounds read low; B-score at 10 µM; hit rate 0.84% among 340,000; AID 602410;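 active means B-score under library mean minus 4 SD, starting fluorescence ratio at most library mean plus 5 SD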;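 further: more negative B-score means stronger inhibition of thallium flux through KCNK3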
# KCC2 mod – KCC2 (human) Cl- transport modulation; AID 1456; Q9H2X9; B-score of Tl+ flux slope (higher = more flux/activation; lower = inhibition) at 10 µM; hit rate 2.2% among 190,000; KCC2 cells, thallium flux FluoZin-2 fluorescence;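 active means thallium flux slope and its plate-corrected score both differing from the plate sample mean at a set confidence after two filtering rounds, in either direction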;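 further: slope of fluorescence scaled to starting intensity during 10 to 20 s after thallium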
# KCNQ1 block – human KCNQ1 channel inhibition; P51787; CHO-K1 KCNQ1, FluxOR thallium flux fluorescence; active compounds read high; B-score at 10 µM; hit rate 1.3% among 310,000; AID 2642;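 active means compounds whose thallium flux B-score, printed positive for inhibition, exceeds three library SD while starting fluorescence stays within three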;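 further: channel opened by potassium depolarization with thallium stimulus after 20 min compound exposure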
# KCNQ1 act – potentiates or activates the human KCNQ1 potassium channel. CHO-K1 KCNQ1, thallium flux FluxOR fluorescence; active compounds read high. hit rate 0.35% among 310,000. P51787. B-score at 10 µM;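 active means fluorescence ratio B-score, a plate-corrected score, at least three library SD, with initial intensity B-score within 5 SD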
#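 Assay system: CHO-K1 cells stably expressing KCNQ1. Medium: assay buffer for compound exposure, DMSO matched across wells. Timing: 37 °C overnight plating, 90-min dark dye load, 20-min compound pretreatment. Signal: kinetic FluxOR fluorescence, 10 s baseline plus 110 s post-stimulus.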
# KCNQ1 block val – confirmation of human KCNQ1 potassium channel inhibitors. inhibition, % at 10 µM. shares compounds with KCNQ1 block. hit rate 93% among 1,600. KCNQ1 cell line, FluxOR thallium flux fluorescence. AID 588353;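 active means primary screen active, with duplicate mean exceeding buffer control mean plus 3 SD of buffer wells, cut at about 28% in these data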;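 further: 0% = buffer control ratio and 100% = XE991 inhibitor control ratio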
# CHO KCNQ1 ctr – counter-screen for KCNQ1 inhibitors: effect in parental CHO cells. shares compounds with KCNQ1 block. parental CHO-K1, FluxOR thallium flux fluorescence ratio; active compounds read low; zero means no signal rise above baseline. fluorescence ratio (Tl flux) at 10 µM. hit rate 21% among 1,600;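 active means mean of duplicate thallium-flux fluorescence ratios in parental host cells more than 5 SD below the buffer control mean, cut at about 0.38 in these data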;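 further: ratio is peak minus minimum fluorescence divided by baseline fluorescence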
# KCNQ1 ephys val – blocks human KCNQ1 current in automated patch clamp. shares compounds with KCNQ1 block. KCNQ1-CHO cells. calls only at 10 µM. hit rate 20% among 490. AID 624120;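 active means KCNQ1 current drop exceeding 3 SD of negative control wells, seen in both duplicate runs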;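 further: steady state current during a 2 s step from -80 to +40 mV; negative values mean current inhibition and positive values mean potentiation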
# KCNQ2 inh – rat KCNQ2 inhibition in KCNQ1 inhibitor specificity screen | inhibition, % at 10 µM | hit rate 71% among 1,600 | shares compounds with KCNQ1 block | KCNQ2 cells, FluxOR thallium flux fluorescence;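 active means mean percent inhibition of the KCNQ2 thallium signal more than 5 SD above the buffer-only control wells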;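 further: KCNQ2 expressed in CHO cells; 0% = buffer control wells and 100% = XE-991 inhibitor control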
# KCNQ1-KCNE1 inh – human KCNQ1/KCNE1 inhibition in KCNQ1 specificity screen | inhibition, % at 10 µM | hit rate 77% among 1,600 | shares compounds with KCNQ1 block | KCNQ1/KCNE1 cells, FluxOR thallium flux fluorescence;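 active means mean percent inhibition of duplicate wells above the buffer-only control mean plus 3 SD of those controls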;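 further: 0% = buffer only wells and 100% = XE-991 inhibitor control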
# Starred values were filed as active, the others as inactive; i = inactive; / = no result shown. Most compounds without a hit are left out; they make up all but 4.1% or so of the library.
SMILES,hERG protect,KCNK9 inh,KCNK3 inh,KCC2 mod,KCNQ1 block,KCNQ1 act,KCNQ1 block val,CHO KCNQ1 ctr,KCNQ2 inh,KCNQ1-KCNE1 inh,others
CCOC(=O)c1cnc2ccc(OCC)cc2c1N1CCN(c2ccccc2OC)CC1,-16,i,i,-0.047,11*,i,130*,0.33*,141%*,182%*,
CC(C(=O)Nc1ccc2c(c1)OCO2)n1cnc2c1c(=O)n(C)c(=O)n2C (stereo not drawn),/,/,i,/,/,/,/,/,/,/,
O=C(NCc1ccccc1F)C1CCCN1S(=O)(=O)c1ccc(F)cc1 (stereo not drawn),-3,i,i,/,i,i,/,/,/,/,
COc1cccc(CC(=O)OCC(=O)NC(Cc2ccccc2)C(C)=O)c1 (stereo not drawn),-8,i,i,/,i,i,/,/,/,/,
CCCC(c1nnnn1CCOC)N1CCN(c2nc3ccccc3s2)CC1 (stereo not drawn),-10,i,i,-1.4,i,i,/,/,/,/,
O=S(=O)(Nc1nc2ccccc2nc1N1CCN(c2ccccc2)CC1)c1ccc(F)cc1,-6,i,i,-1.2,10*,i,78*,0.39,69%*,62%*,
CN1CCCC(OC(=O)c2ccc(S(=O)(=O)N(C)C)cc2)C1 (stereo not drawn),-6,i,i,/,i,i,/,/,/,/,
CC(Cn1cncn1)C(=O)N1CCN(S(=O)(=O)c2ccc(Cl)cc2)CC1 (stereo not drawn),-5,i,i,/,i,i,/,/,/,/,
O=C(OC1CCS(=O)(=O)c2sccc21)c1ccccc1 (stereo not drawn),-7,i,i,0.18,i,i,/,/,/,/,
Fc1ccc(NC(=S)Nc2ccccc2N2CCOCC2)cc1Cl,-22,i,i,-0.3,9*,i,0,0.5,i,i,
Fc1ccc(CSc2nc3ccccc3[nH]2)c2ccccc12,-13,i,i,0.025,6*,i,124*,0.35*,107%*,124%*,
O=C(COC(=O)c1ccc(F)c(S(=O)(=O)N2CCOCC2)c1)Nc1ccc2[nH]c(=O)[nH]c2c1,/,/,i,/,/,/,/,/,/,/,
O=c1sc2ccccc2n1CCOc1ccccc1,-3,i,i,-0.58,i,i,/,/,/,/,
COc1ccc(-c2cc(-c3ccccc3)nc(Cl)n2)cc1OC,-6,i,i,/,8*,i,131*,0.45,128%*,166%*,KCNQ1 ephys val=i
Cc1c(C(=O)Nc2c(F)cccc2F)sc2ncnc(N3CCN(c4ccccc4)CC3)c12,-15,i,i,-0.23,7*,i,64*,0.45,104%*,88%*,
Cc1cccc(C(=O)Nc2nnc(-c3ccncc3)o2)c1,-8,i,i,0.7,i,i,/,/,/,/,
S=C(NCCSCc1ccc(Cl)cc1Cl)Nc1ccccc1,-10,i,i,-0.81,6*,i,48*,0.41,111%*,36%*,
Cc1ccc(C)c(OCc2cc(C(=O)N3CCN(c4ccccc4)CC3)no2)c1,-4,i,i,/,7*,i,74*,0.44,98%*,65%*,
O=C(CNC(=O)c1ccc(C(F)(F)F)cc1)NC1CC1,/,/,i,/,/,/,/,/,/,/,
O=C(Nc1cc(Cl)ccc1N1CCOCC1)c1ccc2c(c1)OCCO2,-6,i,i,-0.2,12*,i,68*,0.46,83%*,52%*,
COc1ccc(S(=O)(=O)Nc2cc3c4c(c2)CCC(=O)N4CCC3)cc1C,-11,i,i,/,i,i,/,/,/,/,
